Columns and labels:
Format in all cases: toxicity, cell-based
U2OS [1] = assay: Multiplex assay against U2OS; conditions: human
Outline: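 With compound added, live cells were imaged on a CQ1 microscope at 37°C and 5% CO2; staining with Hoechst33342, BioTracker Green Microtubule Cytoskeleton Dye, MitoTracker Red and Annexin V Alexa Fluor 680 had been done at seeding. The CellPathfinder machine-learning gating scheme split cells into Hoechst high-intensity objects or normal cells, normal cells into healthy, pyknosed or fragmented nuclei, and pyknosed cells into mitotic or apoptotic. The tubulin, mitochondrial-mass and membrane-permeability phenotypes are per cents of healthy-nucleus cells.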

HEK-293T = assay: Incucyte cell viability with HEK293T; conditions: human, 10 µM, compound concentration 10 uM; note: filed as whole numbers so only -1 and 0 and 1 occur
Fibroblast = assay: Incucyte cell viability with human fibroblast; conditions: 10 µM, compound concentration 10 uM; note: filed as whole numbers so only -1 and 0 and 1 occur
U2OS [2] = assay: Incucyte cell viability with U2OS; conditions: human, 10 µM, compound concentration 10 uM; note: filed as whole numbers so only -1 and 0 and 1 occur
[3] = 12 h, 1 µM, compound concentration 1 uM, replicate 1
[4] = 12 h, 1 µM, compound concentration 1 uM, replicate 2
[5] = 12 h, 10 µM, compound concentration 10 uM, replicate 1
[6] = 12 h, 10 µM, compound concentration 10 uM, replicate 2
[7] = 24 h, 1 µM, compound concentration 1 uM, replicate 1
[8] = 24 h, 1 µM, compound concentration 1 uM, replicate 2
[9] = 24 h, 10 µM, compound concentration 10 uM, replicate 1
[10] = 24 h, 10 µM, compound concentration 10 uM, replicate 2
[11] = 48 h, 1 µM, compound concentration 1 uM, replicate 1
[12] = 48 h, 1 µM, compound concentration 1 uM, replicate 2
[13] = 48 h, 10 µM, compound concentration 10 uM, replicate 1
[14] = 48 h, 10 µM, compound concentration 10 uM, replicate 2
[15] = 0 h, replicate number 1, timepoint 0 hours
[16] = 12 h, replicate number 1, timepoint 12 hours
[17] = 18 h, replicate number 1, timepoint 18 hours
[18] = 24 h, replicate number 1, timepoint 24 hours

For `CCn1c(-c2nonc2N)nc2cnc(Oc3cccc(NC(=O)c4ccc(OCCN5CCOCC5)cc4)c3)cc21` [GSK-269962A], the “Population Apoptotic (%)” value (U2OS [1]; [3]) was 43%, the “Population Fragmented Nuclei (%)” value (U2OS [1]; [3]) was 14% and the “Population Healthy Nuclei (%)” value (U2OS [1]; [3]) was 64%. The “Population Hoechst High Intensity Objects (%)” value (U2OS [1]; [3]) was 12%, the “Population Membrane Permeable-Phenotype (%)” value (U2OS [1]; [3]) was 13% and the “Population Mitochondria Different-Phenotype (%)” value (U2OS [1]; [3]) was 17%. For the same compound, the “Population Mitotic Cells (%)” value (U2OS [1]; [3]) was 56%, the “Population Normal (%)” value (U2OS [1]; [3]) was 87% and the “Population Pyknosed Nuclei (%)” value (U2OS [1]; [3]) was 21%. For the same compound, the “Population Tubulin-Different-Phenotype (%)” value (U2OS [1]; [3]) was 13%, the “Total Cell Count” value (U2OS [1]; [3]) was 156 and the “Population Apoptotic (%)” value (U2OS [1]; [4]) was 20%. The “Population Fragmented Nuclei (%)” value (U2OS [1]; [4]) was 20%, the “Population Healthy Nuclei (%)” value (U2OS [1]; [4]) was 72% and the “Population Hoechst High Intensity Objects (%)” value (U2OS [1]; [4]) was 2%. For the same compound, the “Population Membrane Permeable-Phenotype (%)” value (U2OS [1]; [4]) was 14%, the “Population Mitochondria Different-Phenotype (%)” value (U2OS [1]; [4]) was 16% and the “Population Mitotic Cells (%)” value (U2OS [1]; [4]) was 80%. The “Population Normal (%)” value (U2OS [1]; [4]) was 97%, the “Population Pyknosed Nuclei (%)” value (U2OS [1]; [4]) was 7% and the “Population Tubulin-Different-Phenotype (%)” value (U2OS [1]; [4]) was 14%. The “Total Cell Count” value (U2OS [1]; [4]) was 45, the “Population Apoptotic (%)” value (U2OS [1]; [5]) was 50% and the “Population Fragmented Nuclei (%)” value (U2OS [1]; [5]) was 15%. For the same compound, the “Population Healthy Nuclei (%)” value (U2OS [1]; [5]) was 53%, the “Population Hoechst High Intensity Objects (%)” value (U2OS [1]; [5]) was 10% and the “Population Membrane Permeable-Phenotype (%)” value (U2OS [1]; [5]) was 36%. The “Population Mitochondria Different-Phenotype (%)” value (U2OS [1]; [5]) was 94%, the “Population Mitotic Cells (%)” value (U2OS [1]; [5]) was 49% and the “Population Normal (%)” value (U2OS [1]; [5]) was 90%. For the same compound, the “Population Pyknosed Nuclei (%)” value (U2OS [1]; [5]) was 30%, the “Total Cell Count” value (U2OS [1]; [5]) was 121 and the “Population Apoptotic (%)” value (U2OS [1]; [6]) was 31%. The “Population Fragmented Nuclei (%)” value (U2OS [1]; [6]) was 20%, the “Population Healthy Nuclei (%)” value (U2OS [1]; [6]) was 57% and the “Population Hoechst High Intensity Objects (%)” value (U2OS [1]; [6]) was 7%. For the same compound, the “Population Membrane Permeable-Phenotype (%)” value (U2OS [1]; [6]) was 45%, the “Population Mitochondria Different-Phenotype (%)” value (U2OS [1]; [6]) was 97% and the “Population Mitotic Cells (%)” value (U2OS [1]; [6]) was 68%. For the same compound, the “Population Normal (%)” value (U2OS [1]; [6]) was 92%, the “Population Pyknosed Nuclei (%)” value (U2OS [1]; [6]) was 22% and the “Population Tubulin-Different-Phenotype (%)” value (U2OS [1]; [6]) was 100%. For the same compound, the “Total Cell Count” value (U2OS [1]; [6]) was 71, the “Population Apoptotic (%)” value (U2OS [1]; [7]) was 43% and the “Population Fragmented Nuclei (%)” value (U2OS [1]; [7]) was 10%. For the same compound, the “Population Healthy Nuclei (%)” value (U2OS [1]; [7]) was 71%, the “Population Hoechst High Intensity Objects (%)” value (U2OS [1]; [7]) was 7% and the “Population Membrane Permeable-Phenotype (%)” value (U2OS [1]; [7]) was 6%. The “Population Mitochondria Different-Phenotype (%)” value (U2OS [1]; [7]) was 18%, the “Population Mitotic Cells (%)” value (U2OS [1]; [7]) was 56% and the “Population Normal (%)” value (U2OS [1]; [7]) was 92%. For the same compound, the “Population Pyknosed Nuclei (%)” value (U2OS [1]; [7]) was 17%, the “Population Tubulin-Different-Phenotype (%)” value (U2OS [1]; [7]) was 8% and the “Total Cell Count” value (U2OS [1]; [7]) was 174. For the same compound, the “Population Apoptotic (%)” value (U2OS [1]; [8]) was 75%, the “Population Fragmented Nuclei (%)” value (U2OS [1]; [8]) was 11% and the “Population Healthy Nuclei (%)” value (U2OS [1]; [8]) was 77%. For the same compound, the “Population Hoechst High Intensity Objects (%)” value (U2OS [1]; [8]) was 2%, the “Population Membrane Permeable-Phenotype (%)” value (U2OS [1]; [8]) was 1% and the “Population Mitochondria Different-Phenotype (%)” value (U2OS [1]; [8]) was 10%. The “Population Mitotic Cells (%)” value (U2OS [1]; [8]) was 25%, the “Population Normal (%)” value (U2OS [1]; [8]) was 97% and the “Population Pyknosed Nuclei (%)” value (U2OS [1]; [8]) was 11%. The “Population Tubulin-Different-Phenotype (%)” value (U2OS [1]; [8]) was 14%, the “Total Cell Count” value (U2OS [1]; [8]) was 59 and the “Population Apoptotic (%)” value (U2OS [1]; [9]) was 70%. The “Population Fragmented Nuclei (%)” value (U2OS [1]; [9]) was 13%, the “Population Healthy Nuclei (%)” value (U2OS [1]; [9]) was 55% and the “Population Hoechst High Intensity Objects (%)” value (U2OS [1]; [9]) was 9%. For the same compound, the “Population Membrane Permeable-Phenotype (%)” value (U2OS [1]; [9]) was 52%, the “Population Mitochondria Different-Phenotype (%)” value (U2OS [1]; [9]) was 98% and the “Population Mitotic Cells (%)” value (U2OS [1]; [9]) was 29%. For the same compound, the “Population Normal (%)” value (U2OS [1]; [9]) was 90%, the “Population Pyknosed Nuclei (%)” value (U2OS [1]; [9]) was 30% and the “Total Cell Count” value (U2OS [1]; [9]) was 138. The “Population Apoptotic (%)” value (U2OS [1]; [10]) was 53%, the “Population Fragmented Nuclei (%)” value (U2OS [1]; [10]) was 30% and the “Population Healthy Nuclei (%)” value (U2OS [1]; [10]) was 52%. The “Population Hoechst High Intensity Objects (%)” value (U2OS [1]; [10]) was 5%, the “Population Membrane Permeable-Phenotype (%)” value (U2OS [1]; [10]) was 67% and the “Population Mitochondria Different-Phenotype (%)” value (U2OS [1]; [10]) was 97%. For the same compound, the “Population Mitotic Cells (%)” value (U2OS [1]; [10]) was 46%, the “Population Normal (%)” value (U2OS [1]; [10]) was 94% and the “Population Pyknosed Nuclei (%)” value (U2OS [1]; [10]) was 17%. For the same compound, the “Population Tubulin-Different-Phenotype (%)” value (U2OS [1]; [10]) was 100%, the “Total Cell Count” value (U2OS [1]; [10]) was 73 and the “Population Apoptotic (%)” value (U2OS [1]; [11]) was 48%. For the same compound, the “Population Fragmented Nuclei (%)” value (U2OS [1]; [11]) was 14%, the “Population Healthy Nuclei (%)” value (U2OS [1]; [11]) was 70% and the “Population Hoechst High Intensity Objects (%)” value (U2OS [1]; [11]) was 4%. The “Population Membrane Permeable-Phenotype (%)” value (U2OS [1]; [11]) was 7%, the “Population Mitochondria Different-Phenotype (%)” value (U2OS [1]; [11]) was 22% and the “Population Mitotic Cells (%)” value (U2OS [1]; [11]) was 52%. For the same compound, the “Population Normal (%)” value (U2OS [1]; [11]) was 95%, the “Population Pyknosed Nuclei (%)” value (U2OS [1]; [11]) was 15% and the “Population Tubulin-Different-Phenotype (%)” value (U2OS [1]; [11]) was 7%. For the same compound, the “Total Cell Count” value (U2OS [1]; [11]) was 230, the “Population Apoptotic (%)” value (U2OS [1]; [12]) was 33% and the “Population Fragmented Nuclei (%)” value (U2OS [1]; [12]) was 10%. For the same compound, the “Population Healthy Nuclei (%)” value (U2OS [1]; [12]) was 81%, the “Population Hoechst High Intensity Objects (%)” value (U2OS [1]; [12]) was 7% and the “Population Membrane Permeable-Phenotype (%)” value (U2OS [1]; [12]) was 8%. For the same compound, the “Population Mitochondria Different-Phenotype (%)” value (U2OS [1]; [12]) was 11%, the “Population Mitotic Cells (%)” value (U2OS [1]; [12]) was 66% and the “Population Normal (%)” value (U2OS [1]; [12]) was 92%. For the same compound, the “Population Pyknosed Nuclei (%)” value (U2OS [1]; [12]) was 9%, the “Population Tubulin-Different-Phenotype (%)” value (U2OS [1]; [12]) was 17% and the “Total Cell Count” value (U2OS [1]; [12]) was 82. For the same compound, the “Population Apoptotic (%)” value (U2OS [1]; [13]) was 64%, the “Population Fragmented Nuclei (%)” value (U2OS [1]; [13]) was 21% and the “Population Healthy Nuclei (%)” value (U2OS [1]; [13]) was 43%. The “Population Hoechst High Intensity Objects (%)” value (U2OS [1]; [13]) was 6%, the “Population Membrane Permeable-Phenotype (%)” value (U2OS [1]; [13]) was 71% and the “Population Mitochondria Different-Phenotype (%)” value (U2OS [1]; [13]) was 100%. For the same compound, the “Population Mitotic Cells (%)” value (U2OS [1]; [13]) was 35%, the “Population Normal (%)” value (U2OS [1]; [13]) was 93% and the “Population Pyknosed Nuclei (%)” value (U2OS [1]; [13]) was 34%. For the same compound, the “Population Tubulin-Different-Phenotype (%)” value (U2OS [1]; [13]) was 100%, the “Total Cell Count” value (U2OS [1]; [13]) was 169 and the “Population Apoptotic (%)” value (U2OS [1]; [14]) was 57%. The “Population Fragmented Nuclei (%)” value (U2OS [1]; [14]) was 13%, the “Population Healthy Nuclei (%)” value (U2OS [1]; [14]) was 59% and the “Population Hoechst High Intensity Objects (%)” value (U2OS [1]; [14]) was 10%. The “Population Membrane Permeable-Phenotype (%)” value (U2OS [1]; [14]) was 87%, the “Population Mitochondria Different-Phenotype (%)” value (U2OS [1]; [14]) was 97% and the “Population Mitotic Cells (%)” value (U2OS [1]; [14]) was 42%. For the same compound, the “Population Normal (%)” value (U2OS [1]; [14]) was 89%, the “Population Pyknosed Nuclei (%)” value (U2OS [1]; [14]) was 27% and the “Total Cell Count” value (U2OS [1]; [14]) was 108. The “Growth Rate” value (HEK-293T; [15]) was 1, the “Growth Rate” value (HEK-293T; 0 h, replicate number 2, timepoint 0 hours) was 0 and the “Growth Rate” value (HEK-293T; 6 h, replicate number 1, timepoint 6 hours) was 0. For the same compound, the “Growth Rate” value (HEK-293T; [16]) was 0, the “Growth Rate” value (HEK-293T; [17]) was 0 and the “Growth Rate” value (HEK-293T; [18]) was 0. The “Growth Rate” value (Fibroblast; [15]) was 0, the “Growth Rate” value (Fibroblast; [18]) was 1 and the “Growth Rate” value (U2OS [2]; [16]) was 1. For the same compound, the “Growth Rate” value (U2OS [2]; [17]) was 1 and the “Growth Rate” value (U2OS [2]; [18]) was 1.
